Assay results published in article PMC5749250 (Cell chemical biology, 2017).

Key:
[1] = molecular target: USP7 catalytic domain (amino acids 208–560) (Homo sapiens, UniProt Q93009); test: Ub-AMC assay, USP7 catalytic domain; type: biochemical; details: for inhibition of USP7: catalytic domain, Ub-AMC, concentrations up to 100 μM
Summary of the method: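 Human USP7 catalytic domain (residues 208–560) was expressed in E. coli BL21(DE3), purified on Ni-NTA, thrombin-treated, gel-filtered and used at 250 nM. 2 uM Ub-AMC was then added. Fluorescence (ex 345/em 445 nm) was read every minute for 30 min. IC50 came from initial rates plotted against concentration.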

[2] = molecular target: full-length USP7 (amino acids 1–1102) (Homo sapiens, UniProt Q93009); test: Ub-AMC assay, full-length USP7; type: biochemical; details: XL188 vs 1
Summary of the method: (§1)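 Full-length USP7 (1–1102), wild type or Q351 mutant, was expressed in E. coli BL21(DE3), purified by Ni-NTA and Superdex 200 and used at 50 nM. 2 uM Ub-AMC was added and fluorescence (345/445 nm) read each minute over 30 min. Initial rates against concentration gave IC50.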

MCF7 cells = test: HDM2, p53 and p21 protein levels in MCF7 cells; type: cell-based; details: 16 hours
Summary of the method: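 MCF7 cells grown in RPMI with 10% heat-inactivated FBS and penicillin/streptomycin at 37 °C, 5% CO2. Treated with test compound or DMSO for 16 h. Where used, cycloheximide (50 ug/ml) was added at 14 h. Cells were washed in PBS and lysed in modified RIPA buffer with phosphatase and protease inhibitors. Protein was quantified by BCA, then immunoblotted for mdm2, p53, p21, GAPDH and USP7.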

MM.1S cells = test: HDM2, p53 and p21 protein levels in MM.1S cells; type: cell-based; details: 6 hours
Summary of the method: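 MM.1S cells were cultured in RPMI with 10% heat-inactivated FBS and penicillin/streptomycin (37 °C, 5% CO2). They were exposed to test compound or DMSO for 6 h, with or without 50 ug/ml cycloheximide added at 4 h. After a PBS wash, cells were lysed in modified RIPA containing phosphatase and protease inhibitors. Lysates were BCA-normalised and immunoblotted for mdm2, p53, p21, GAPDH and USP7.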

full-length USP7Q351S = full-length USP7Q351S (Homo sapiens, UniProt Q93009, Q351S); test: Ub-AMC assay, full-length USP7Q351S; type: biochemical; details: dose-response, amino acids 1–1102
Summary of the method: as §1

native USP7 = native USP7 (Homo sapiens, UniProt Q93009); test: Competitive activity based protein profiling with HA-Ub-Vs in HEK293T lysates; type: binding
[3] = Mouse liver microsome stability; type: in vitro ADME; details: liver microsomes
panel of purified DUBs = test: Selectivity profiling; type: biochemical
USP10 = details: ref Altun et al., 2011; Ritorto et al., 2014; cited from earlier work
USP47 = details: ref Altun et al., 2011; Ritorto et al., 2014; cited from earlier work
USP7 = details: read-out: IC50, USP7; ref Altun et al., 2011; Ritorto et al., 2014; cited from earlier work
[4] = Solubility in aqueous buffer; type: physicochemical

Sequence of USP7 catalytic domain (amino acids 208–560) (Q93009 208-560): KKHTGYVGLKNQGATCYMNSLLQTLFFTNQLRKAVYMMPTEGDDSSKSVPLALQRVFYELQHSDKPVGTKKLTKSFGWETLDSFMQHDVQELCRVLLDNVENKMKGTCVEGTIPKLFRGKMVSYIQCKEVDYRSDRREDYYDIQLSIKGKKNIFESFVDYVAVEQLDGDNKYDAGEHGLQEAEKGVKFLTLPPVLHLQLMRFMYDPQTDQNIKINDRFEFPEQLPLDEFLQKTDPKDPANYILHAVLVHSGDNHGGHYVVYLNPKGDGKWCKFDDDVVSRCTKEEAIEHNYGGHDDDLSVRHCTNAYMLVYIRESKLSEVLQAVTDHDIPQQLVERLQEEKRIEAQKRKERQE
Sequence of full-length USP7Q351S (Q93009 whole entry Q351S, the tested form may be a part): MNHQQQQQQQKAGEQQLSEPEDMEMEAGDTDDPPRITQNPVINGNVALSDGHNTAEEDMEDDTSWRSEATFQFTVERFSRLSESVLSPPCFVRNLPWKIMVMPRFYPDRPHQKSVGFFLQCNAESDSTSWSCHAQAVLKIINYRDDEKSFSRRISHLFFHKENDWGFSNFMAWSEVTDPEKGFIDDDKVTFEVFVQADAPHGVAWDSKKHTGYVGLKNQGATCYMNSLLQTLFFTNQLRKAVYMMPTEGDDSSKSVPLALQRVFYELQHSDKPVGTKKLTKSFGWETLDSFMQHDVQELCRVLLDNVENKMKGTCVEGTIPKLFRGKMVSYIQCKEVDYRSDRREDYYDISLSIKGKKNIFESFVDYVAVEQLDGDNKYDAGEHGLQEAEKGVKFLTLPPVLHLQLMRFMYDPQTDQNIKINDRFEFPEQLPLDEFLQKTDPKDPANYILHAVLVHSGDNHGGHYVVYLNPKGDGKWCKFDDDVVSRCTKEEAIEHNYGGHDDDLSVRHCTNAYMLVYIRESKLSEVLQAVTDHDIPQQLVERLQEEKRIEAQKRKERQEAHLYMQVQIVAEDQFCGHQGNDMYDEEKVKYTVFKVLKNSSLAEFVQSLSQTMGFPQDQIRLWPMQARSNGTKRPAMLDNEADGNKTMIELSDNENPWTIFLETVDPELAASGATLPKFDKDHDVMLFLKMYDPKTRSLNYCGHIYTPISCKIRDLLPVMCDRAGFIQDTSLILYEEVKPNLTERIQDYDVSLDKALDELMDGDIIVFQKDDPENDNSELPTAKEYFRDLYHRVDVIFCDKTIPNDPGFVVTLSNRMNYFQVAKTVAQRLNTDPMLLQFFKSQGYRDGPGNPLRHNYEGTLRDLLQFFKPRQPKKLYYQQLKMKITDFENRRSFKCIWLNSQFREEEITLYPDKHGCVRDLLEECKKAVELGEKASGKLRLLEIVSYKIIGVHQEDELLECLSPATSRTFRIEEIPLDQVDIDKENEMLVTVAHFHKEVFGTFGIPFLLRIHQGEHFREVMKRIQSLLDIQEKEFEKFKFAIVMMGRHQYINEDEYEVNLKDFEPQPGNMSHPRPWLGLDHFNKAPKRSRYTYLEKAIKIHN
Sequence of full-length USP7 (amino acids 1–1102) (Q93009 whole entry, the tested form may be a part): as the sequence (Q93009 whole entry Q351S, the tested form may be a part) above, with S351Q counted along it
Sequence of native USP7 (Q93009 whole entry): as the sequence (Q93009 whole entry Q351S, the tested form may be a part) above, with S351Q counted along it

O=C(Cc1ccccc1)N1CCC(O)(Cn2cnc3cc(Cl)ccc3c2=O)CC1 [Compound 7, 7-chloro-3-((4-hydroxy-1-(2-phenylacetyl)piperidin-4-yl)methyl)quinazolin-4(3H)-one]
IC50 [1]: > 100 µM

N#CC1(Cn2cnc3cc(Cl)ccc3c2=O)CCN(C(=O)CCc2ccccc2)CC1 [Compound 3, 4-((7-chloro-4-oxoquinazolin-3(4H)-yl)methyl)-1-(3-phenylpropanoyl)piperidine-4-carbonitrile]
inhibition of USP7 [1]: little inhibition

O=C(CCc1ccccc1)N1CCC(O)(Cn2cnc3cc(Cl)ccc3c2=O)C1 (stereo not drawn) [Compound 5, 7-chloro-3-((3-hydroxy-1-(3-phenylpropanoyl)pyrrolidin-3-yl)methyl)quinazolin-4(3H)-one]
inhibition of USP7 [1]: abrogated USP7 activity

C[C@H](CC(=O)N1CCC(O)(Cn2cnc3cc(NC(=O)CCN4CCN(C)CC4)ccc3c2=O)CC1)c1ccccc1 [XL188, (R)-N-(3-((4-hydroxy-1-(3-phenylbutanoyl)piperidin-4-yl)methyl)-4-oxo-3,4-dihydroquinazolin-7-yl)-3-(4-methylpiperazin-1-yl)propanamide]
IC50 [1]: 0.193 µM
fold improvement in biochemical inhibition of USP7 compared to 1 [2]: 100 fold
levels of p53 and p21 (MCF7 cells): increased
HDM2 level (MCF7 cells; cycloheximide for the last 2 hours): Degradation of HDM2
HDM2 level (MM.1S cells): loss of HDM2
levels of p21 and p53 (MM.1S cells): increase
inhibition of full-length USP7Q351S (full-length USP7Q351S): resistant
IC50 (native USP7): ~0.9 µM
half-life [3]: 31 min
inhibition of DUBs other than USP7, panel of 41 purified DUBs (panel of purified DUBs; 10 μM compound, Ub-Rho as substrate): little to no inhibition

O=C(CCc1ccccc1)N1CCC(Cn2cnc3cc(Cl)ccc3c2=O)CC1 [Compound 2, 7-chloro-3-((1-(3-phenylpropanoyl)piperidin-4-yl)methyl)quinazolin-4(3H)-one]
inhibition of USP7 [1]: little inhibition

CC(CC(=O)N1CCC(O)(Cn2cnc3cc(Cl)ccc3c2=O)CC1)c1ccccc1 (stereo not drawn) [Compound 8, 7-chloro-3-((4-hydroxy-1-(3-phenylbutanoyl)piperidin-4-yl)methyl)quinazolin-4(3H)-one]
fold improvement of biochemical potency ([1]; relative to 1): approximately 10 fold

CC(=O)c1cc([N+](=O)[O-])c(Sc2ccc(F)cc2F)s1 [Compound P22077]
inhibition of USP10 compared with USP7 (USP10): equipotent
inhibition of USP47 compared with USP7 (USP47): equipotent

CC(=O)N1CCC(O)(Cn2cnc3cc(Cl)ccc3c2=O)CC1 [Compound 6, 3-((1-acetyl-4-hydroxypiperidin-4-yl)methyl)-7-chloroquinazolin-4(3H)-one]
IC50 [1]: > 100 µM

C[C@H](CC(=O)N1CCC(O)(Cn2cnc3cc(Cl)ccc3c2=O)CC1)c1ccccc1 [Compound 9, (R)-7-chloro-3-((4-hydroxy-1-(3-phenylbutanoyl)piperidin-4-yl)methyl)quinazolin-4(3H)-one]
fold more potent than the (S)-stereoisomer (10) ([1]; (R)- vs (S)-stereoisomer): approximately 100 fold
solubility in aqueous buffer [4]: poor

O=c1c2ccc(Cl)cc2ncn1CC1(O)CCN(CCCc2ccccc2)CC1 [Compound 4, 7-chloro-3-((4-hydroxy-1-(3-phenylpropyl)piperidin-4-yl)methyl)quinazolin-4(3H)-one]
inhibition of USP7 [1]: abrogated USP7 activity

C[C@@H](CC(=O)N1CCC(O)(Cn2cnc3cc(NC(=O)CCN4CCN(C)CC4)ccc3c2=O)CC1)c1ccccc1 [XL203C, (S)-N-(3-((4-hydroxy-1-(3-phenylbutanoyl)piperidin-4-yl)methyl)-4-oxo-3,4-dihydroquinazolin-7-yl)-3-(4-methylpiperazin-1-yl)propanamide]
levels of p53 and p21 (MCF7 cells): no observable change
inhibition of other DUBs (panel of purified DUBs; Figure S1G, Table S1, concentration not given): no significant inhibition
